Data set [1] can be described thus: Stability of compound in pH 2 phosphate buffer at room temperature assessed as prodrug remaining after conversion into active drug CH0793076 after 3 hrs. Type of data set: physicochemical. Particulars: pH 2, 3 h.
Data set [2] in a line: Stability of compound in pH 7.4 phosphate buffer at room temperature assessed as prodrug remaining after conversion into active drug CH0793076 after 3 hrs. The data set is classed as physicochemical. Particulars: pH 7.4, 3 h.
The nature of data set [3]: Stability of compound in pH 5 phosphate buffer at room temperature assessed as prodrug remaining after conversion into active drug CH0793076 after 3 hrs. The data set is classed as physicochemical. The following applies: pH 5, 3 h.
Data set [4] is described as follows: Solubility in water. Type of data set: physicochemical.
Data set [5] relates to NCI-H460. Description: Antitumor activity against human BCRP-positive NCI-H460 cells xenografted in mouse at MTD of 47 mg/kg, iv administered as bolus once per week for 3 weeks. The data set is classed as functional, organism-based. Also on record: dose 47 mg/kg. Background: Xenograft models place foreign cells or tissue in a host animal.
The test system of data set [6] is Plasma. Description: Stability in rat plasma assessed as time required for conversion into active drug CH0793076. The data set is classed as ADME, cell-free. Summed up: (§1)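 ¹⁴C-labelled prodrug was incubated in plasma of the stated species. Formation of ¹⁴C-labelled active drug was followed over an incubation time course of 0–3 min.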
The test system of data set [7] is Plasma. The experiment in a line: Stability in monkey plasma assessed as time required for conversion into active drug CH0793076. Type of data set: ADME, cell-free, Macaca mulatta. The following applies: rhesus monkey.
In data set [8] the test system is NCI-H460. Description: Antitumor activity against human BCRP-positive NCI-H460 cells xenografted in mouse at MTD of 100 mg/kg, iv administered as bolus once per week for 3 weeks. The data set is classed as functional, organism-based. Also on record: dose 100 mg/kg.
Data set [9] deals with Plasma. Description: Stability in dog plasma assessed as time required for conversion into active drug CH0793076. The data set is classed as ADME, cell-free, Canis lupus familiaris. Summed up: as §1
The nature of data set [10]: Toxicity in mouse administered as bolus iv injection once per week for 3 weeks. The data set is classed as organism-based. Particulars: in vivo.
The subject of data set [11] is HCT-116. Description: Antitumor activity against human BCRP-negative HCT116 cells xenografted in mouse at MTD of 47 mg/kg, iv administered as bolus once per week for 3 weeks. The data set is classed as functional, organism-based. Also on record: dose 47 mg/kg.
Data set [12] concerns HCT-116. The experiment in a line: Antitumor activity against human BCRP-negative HCT116 cells xenografted in mouse at MTD of 100 mg/kg, iv administered as bolus once per week for 3 weeks. Type of data set: functional, organism-based. More on the design: dose 100 mg/kg.
Data set [13] concerns Plasma. Description: Stability in mouse plasma assessed as time required for conversion into active drug CH0793076. The data set is classed as ADME, cell-free.

Active and inactive are the calls of the source. No cut-off for these calls is given here.

On to `CCCCCN1C=Nc2cccc3nc4c(c1c23)Cn1c-4cc2c(c1=O)COC(=O)[C@@]2(CC)OC(=O)OCCS(=O)(=O)CCN.Cl`, for which the Stability in data set [1] is 100%; in [2], 4%; in data set [3], 96%.
As to `CCCCCN1C=Nc2cccc3nc4c(c1c23)Cn1c-4cc2c(c1=O)COC(=O)[C@@]2(CC)OC(=O)OCCS(=O)(=O)C[C@H](N)C(=O)OCC.Cl`, the Stability in data set [1] amounted to 100%; in [2] it was 43%; in [3], 68%.
For `CCCCCN1C=Nc2cccc3nc4c(c1c23)Cn1c-4cc2c(c1=O)COC(=O)[C@@]2(CC)OC(=O)CNC(=O)CNC.Cl`, in that order: 100%, 73% and 100%.
For `CCCCCN1C=Nc2cccc3nc4c(c1c23)Cn1c-4cc2c(c1=O)COC(=O)[C@@]2(CC)OC(=O)CN(C)C(=O)C(C)(C)N.Cl`, in that order: 78%, 0% and 0%.
As to `CCCCCN1C=Nc2cccc3nc4c(c1c23)Cn1c-4cc2c(c1=O)COC(=O)[C@@]2(CC)OC(=O)CN(C)C(=O)CNC.Cl`, the Stability was 95% in data set [1], 0% in data set [2] and 83% in data set [3].
For `CCCCCN1C=Nc2cccc3nc4c(c1c23)Cn1c-4cc2c(c1=O)COC(=O)[C@@]2(CC)OC(=O)[C@H](C)N(C)C(=O)CN.Cl`, in that order: 99%, 0% and 47%.
The term solubility denotes the dissolved amount per volume that the medium holds. In turn, `CCCCCN1C=Nc2cccc3nc4c(c1c23)Cn1c-4cc2c(c1=O)COC(=O)[C@@]2(CC)OC(=O)CN(C)C(=O)CN.Cl` registered a solubility in data set [4] of over 10000 µg/mL. Also, the outcome in the data set on NCI-H460 [5], in the data set with NCI-H460 [8], in the data set on HCT-116 [11] and with HCT-116 [12] was Active. The Stability is recorded as under 1 min in the data set with Plasma [6]; 100% in [1]; under 1 min with Plasma [7]; under 1 min in the data set on Plasma [9]; 0% in [2]; 83% in data set [3]. The Stability in the data set on Plasma [13] is listed as under 1 min. For the same compound, in data set [10], the MTD at 504 h turned out to be 47 mg/kg.
Take `CCCCCN1C=Nc2cccc3nc4c(c1c23)Cn1c-4cc2c(c1=O)COC(=O)[C@@]2(CC)OC(=O)CNC(=O)CN.Cl`: the results for the Stability in data set [2] and in data set [3] were 47% and 100%, respectively.

(Values after ChEMBL document CHEMBL1152911, “Synthesis and biological activities of a pH-dependently activated water-soluble prodrug of a novel hexacyclic camptothecin analog” (Bioorg Med Chem Lett, 2009).)
